A short description of data set [1]: Apparent permeability in human Caco2 cells. Type of data set: ADME, cell-based. The note with it: Caco-2. The procedure, abridged:
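Apical-to-basolateral permeation (Papp, ×10-6 cm/s) was measured in quadruplicate. Compound was quantified by selected-mass UPLC-MS.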
(In general: Caco-2 cells form a polarised layer with tight junctions and transporters.)

A short description of data set [2]: Thermodynamic aqueous solubility of compound in pH 7.4 PBS by UPLC-MS analysis. Type of data set: physicochemical. The note with it: PBS pH 7.4, pH 7.4; read-out: Therm_solubility.
The nature of data set [3]: 1,9-decadiene/aqueous buffer solution partition coefficient, log D of the compound in PBS at pH 7.4 by shake flask method. In kind it is physicochemical.
Data set [4] is described as follows: Apparent permeability in low-efflux MDCK2 cells at 2 uM by lucifer yellow dye-based UPLC-MS analysis. In kind it is ADME, cell-based, Canis lupus familiaris, MDCK-II. The note with it: dog, MDCK.
Data set [5] is described as follows: Apparent permeability of compound in pH 7.4 PBS after 16 hrs by PAMPA assay. In kind it is ADME. In general terms: In PAMPA a lipid-coated filter parts donor from acceptor wells.

≈ marks a conversion by molar mass, not a printed value. Where a SMILES comes first, the peptide text is derived from it. [ ]: non-standard residue; d: D form. NMeY = CN[C@@H](Cc1ccc(O)cc1)C(=O)O; NMeF = CN[C@@H](Cc1ccccc1)C(=O)O; dNMeF = CN[C@H](Cc1ccccc1)C(=O)O; NMeA = CN[C@@H](C)C(=O)O; dNMeA = CN[C@H](C)C(=O)O; Sar = CNCC(=O)O

Turning to `CC[C@H]1OC(=O)[C@H](C)[C@@H](O[C@H]2C[C@@](C)(OC)[C@@H](O)[C@H](C)O2)[C@H](C)[C@@H](O[C@@H]2O[C@H](C)C[C@H](N(C)C)[C@H]2O)[C@](C)(O)C[C@@H](C)/C(=N/OCOCCOC)[C@H](C)[C@@H](O)[C@]1(C)O`, the Papp in data set [1] is over 10 ×10⁻⁶ cm/s.

Regarding `C/C=C/C[C@@H](C)[C@@H](O)[C@H]1C(=O)N[C@@H]([C@@H](C)O)C(=O)N(C)CC(=O)N(C)[C@@H](CC(C)C)C(=O)N[C@@H](C(C)C)C(=O)N(C)[C@@H](CC(C)C)C(=O)N[C@@H](C)C(=O)N[C@H](C)C(=O)N(C)[C@@H](CC(C)C)C(=O)N(C)[C@@H](CC(C)C)C(=O)N(C)[C@@H](C(C)C)C(=O)N1C`, in data set [2], the solubility thermodynamic worked out at 33 µM (≈ 40.2 µg/mL). This molecule showed a logD hydrocarbon water in data set [3] of 2.43. Besides, the Papp at 2 µM in data set [4] was determined as 0.5 ×10⁻⁶ cm/s.

`CC[C@@H]1NC(=O)[C@H](CC(C)C)N(C)C(=O)[C@H](C(C)C)N(C)C(=O)[C@H](CC(C)C)N(C)C(=O)[C@H](CC(C)C)N(C)C(=O)[C@@H](C)NC(=O)[C@H](C)NC(=O)[C@H](CC(C)C)N(C)C(=O)[C@H](C(C)C)NC(=O)[C@H](CC(C)C)N(C)C(=O)CN(C)C1=O`: the solubility thermodynamic in data set [2] is 22 µM (≈ 25.2 µg/mL). In data set [3], the logD hydrocarbon water is 3.94. Besides, in data set [4], the Papp at 2 µM was determined as 1.8 ×10⁻⁶ cm/s.

As to `C/C=C/C[C@@H](C)[C@@H](O)[C@H]1C(=O)N[C@@H](C(C)C)C(=O)N(C)CC(=O)N(C)[C@@H](CC(C)C)C(=O)N[C@@H](C(C)C)C(=O)N(C)[C@@H](CC(C)C)C(=O)N[C@@H](C)C(=O)N[C@H](C)C(=O)N(C)[C@@H](CC(C)C)C(=O)N(C)[C@@H](CC(C)C)C(=O)N(C)[C@@H](C(C)C)C(=O)N1C`, the solubility thermodynamic in data set [2] is 0.12 µM (≈ 0.146 µg/mL). The logD hydrocarbon water in data set [3] is 3.86. Further, the apparent permeability coefficient (Papp) at 2 µM in data set [4] was determined as 0.7 ×10⁻⁶ cm/s.

`C/C=C/C[C@@H](C)[C@@H](OC(C)=O)[C@H]1C(=O)N[C@@H](CC)C(=O)N(C)CC(=O)N(C)[C@@H](CC(C)C)C(=O)N[C@@H](C(C)C)C(=O)N(C)[C@@H](CC(C)C)C(=O)N[C@@H](C)C(=O)N[C@H](C)C(=O)N(C)[C@@H](CC(C)C)C(=O)N(C)[C@@H](CC(C)C)C(=O)N(C)[C@@H](C(C)C)C(=O)N1C`: in data set [2], the solubility thermodynamic is 0.005 µM (≈ 0.00622 µg/mL). The same molecule displayed a logD hydrocarbon water in data set [3] of 4.14.

Take `C/C=C/C[C@@H](C)[C@@H](O)[C@H]1C(=O)N[C@@H](C)C(=O)N(C)CC(=O)N(C)[C@@H](CC(C)C)C(=O)N[C@@H](C(C)C)C(=O)N(C)[C@@H](CC(C)C)C(=O)N[C@@H](C)C(=O)N[C@H](C)C(=O)N(C)[C@@H](CC(C)C)C(=O)N(C)[C@@H](CC(C)C)C(=O)N(C)[C@@H](C(C)C)C(=O)N1C`: the solubility thermodynamic in data set [2] worked out at 27 µM (≈ 32.1 µg/mL). Also, the logD hydrocarbon water in data set [3] was 3.18. Further, in data set [4], the Papp at 2 µM worked out at 1.4 ×10⁻⁶ cm/s.

Consider `C/C=C/C[C@@H](C)[C@H]1OC(=O)[C@H](C(C)C)N(C)C(=O)[C@H](CC(C)C)N(C)C(=O)[C@H](CC(C)C)N(C)C(=O)[C@@H](C)NC(=O)[C@H](C)NC(=O)[C@H](CC(C)C)N(C)C(=O)[C@H](C(C)C)NC(=O)[C@H](CC(C)C)N(C)C(=O)CN(C)C(=O)[C@H](CC)NC(=O)[C@H]1NC`, for which the solubility thermodynamic in data set [2] came to 2.2 µM (≈ 2.65 µg/mL). The logD hydrocarbon water in data set [3] worked out at 2.61.

`CC[C@@H]1NC(=O)[C@H](CC(C)C)N(C)C(=O)[C@H](CC)N(C)C(=O)[C@H](CC(C)C)N(C)C(=O)[C@H](CC(C)C)N(C)C(=O)[C@@H](C)NC(=O)[C@H](C)NC(=O)[C@H](CC(C)C)N(C)C(=O)[C@H](C(C)C)NC(=O)[C@H](CC(C)C)N(C)C(=O)CN(C)C1=O`: the solubility thermodynamic in data set [2] was 10 µM (≈ 11.3 µg/mL). The molecule further came in with a logD hydrocarbon water in data set [3] of 3.64. Also, the Papp at 2 µM in data set [4] stood at 2.7 ×10⁻⁶ cm/s.

With `CC(C)C[C@@H]1NC(=O)[C@H](C)NC(=O)[C@H](Cc2ccc(O)cc2)N(C)C(=O)[C@H](Cc2ccccc2)NC(=O)CN(C)C(=O)[C@@H]2CCCN2C(=O)[C@@H](Cc2ccccc2)N(C)C1=O` (cyclo(AL[dNMeF]P[Sar]F[NMeY])), in data set [2], the solubility thermodynamic came out at 10 µM (≈ 8.38 µg/mL). The same molecule registered a logD hydrocarbon water in data set [3] of -2.44. The Papp at 16 h in data set [5] was determined as 0.2 ×10⁻⁶ cm/s.

As for `CC[C@H](C)[C@@H]1NC(=O)[C@H](Cc2ccc(O)cc2)N(C)C(=O)[C@H](C)NC(=O)CN(C)C(=O)[C@@H]2CCCN2C(=O)[C@@H](Cc2ccccc2)N(C)C(=O)[C@H](CC(C)C)NC1=O` (cyclo(A[NMeY]IL[dNMeF]P[Sar])), the solubility thermodynamic in data set [2] was determined as 17 µM (≈ 13.7 µg/mL). In data set [3], this molecule yielded a logD hydrocarbon water of -1.78.

In the case of `CC[C@H](C)[C@@H]1NC(=O)[C@H](Cc2ccc(O)cc2)N(C)C(=O)[C@H](Cc2ccccc2)NC(=O)CN(C)C(=O)[C@@H]2CCCN2C(=O)[C@@H](Cc2ccccc2)N(C)C(=O)[C@H](C)NC1=O` (cyclo(A[dNMeF]P[Sar]F[NMeY]I)), the solubility thermodynamic in data set [2] is 9 µM (≈ 7.54 µg/mL). Further, the logD hydrocarbon water in data set [3] is -1.52.

For the molecule `CC[C@H](C)[C@@H]1NC(=O)[C@H](C)N(C)C(=O)[C@H](Cc2ccccc2)NC(=O)CN(C)C(=O)[C@@H]2CCCN2C(=O)[C@@H](Cc2ccccc2)N(C)C(=O)[C@H](CC(C)C)NC1=O` (cyclo(F[NMeA]IL[dNMeF]P[Sar])), the solubility thermodynamic in data set [2] is 16 µM (≈ 12.6 µg/mL). In data set [3], this molecule displayed a logD hydrocarbon water of 0.71. For the same molecule, the Papp at 16 h in data set [5] turned out to be 5.9 ×10⁻⁶ cm/s.

For `CC[C@H](C)[C@@H]1NC(=O)[C@H](Cc2ccccc2)N(C)C(=O)[C@H](Cc2ccccc2)NC(=O)CN(C)C(=O)[C@@H]2CCCN2C(=O)[C@@H](Cc2ccccc2)N(C)C(=O)[C@H](CC(C)C)NC1=O` (cyclo(F[NMeF]IL[dNMeF]P[Sar])), the solubility thermodynamic in data set [2] was 2.3 µM (≈ 1.99 µg/mL). Also, the logD hydrocarbon water in data set [3] was 2.13. Moreover, the Papp at 16 h in data set [5] stood at 2.3 ×10⁻⁶ cm/s.

`CC[C@H](C)[C@@H]1NC(=O)[C@H](Cc2ccc(O)cc2)N(C)C(=O)[C@H](Cc2ccccc2)NC(=O)CN(C)C(=O)[C@@H]2CCCN2C(=O)[C@@H](C)N(C)C(=O)[C@H](CC(C)C)NC1=O` (cyclo(F[NMeY]IL[dNMeA]P[Sar])) registered a logD hydrocarbon water in data set [3] of -1.71. The Papp at 16 h in data set [5] is 1.3 ×10⁻⁶ cm/s.

With `CC[C@H](C)[C@@H]1NC(=O)[C@H](Cc2ccc(O)cc2)N(C)C(=O)[C@H](Cc2ccccc2)NC(=O)CN(C)C(=O)[C@H](C)N(C)C(=O)[C@@H](Cc2ccccc2)N(C)C(=O)[C@H](CC(C)C)NC1=O` (cyclo(F[NMeY]IL[dNMeF][NMeA][Sar])), in data set [2], the solubility thermodynamic stood at 37 µM (≈ 32.1 µg/mL). Also, the logD hydrocarbon water in data set [3] is 0.92. The Papp at 16 h in data set [5] was found to be 7.8 ×10⁻⁶ cm/s.

Consider `CC[C@H]1OC(=O)[C@H](C)[C@@H](O[C@H]2C[C@@](C)(OC)[C@@H](O)[C@H](C)O2)[C@H](C)[C@@H](O[C@@H]2O[C@H](C)C[C@H](N(C)C)[C@H]2O)[C@](C)(O)C[C@@H](C)CN(C)[C@H](C)[C@@H](O)[C@]1(C)O` [AZITHROMYCIN], for which the Papp in data set [1] was in the range of 1 to 3 ×10⁻⁶ cm/s.

For the molecule `CC[C@H]1OC(=O)[C@H](C)[C@@H](O[C@H]2C[C@@](C)(OC)[C@@H](O)[C@H](C)O2)[C@H](C)[C@@H](O[C@@H]2O[C@H](C)C[C@H](N(C)C)[C@H]2O)[C@](C)(OC)C[C@@H](C)C(=O)[C@H](C)[C@@H](O)[C@]1(C)O` [CLARITHROMYCIN], the Papp in data set [1] is over 10 ×10⁻⁶ cm/s.

With `CC[C@H](C)[C@@H]1NC(=O)[C@H](Cc2ccc(O)cc2)N(C)C(=O)[C@H](Cc2ccccc2)NC(=O)CN(C)C(=O)[C@@H]2CCCN2C(=O)[C@@H](Cc2ccccc2)N(C)C(=O)[C@H](CC(C)C)NC1=O` [CORDYHEPTAPEPTIDE A] (cyclo(F[NMeY]IL[dNMeF]P[Sar])), the solubility thermodynamic in data set [2] was found to be 0.45 µM (≈ 0.396 µg/mL). The logD hydrocarbon water in data set [3] was -0.13.

Consider `CC(C)C[C@@H]1NC(=O)[C@H](C(C)C)NC(=O)[C@H](Cc2ccc(O)cc2)N(C)C(=O)[C@H](Cc2ccccc2)NC(=O)CN(C)C(=O)[C@@H]2CCCN2C(=O)[C@@H](Cc2ccccc2)N(C)C1=O` [Cordyheptapeptide C], for which the solubility thermodynamic in data set [2] was found to be 2.7 µM (≈ 2.34 µg/mL). Further, the logD hydrocarbon water in data set [3] was -0.43. For the same molecule, the Papp at 16 h in data set [5] was determined as 1.9 ×10⁻⁶ cm/s.

In the case of `CC[C@H]1OC(=O)[C@H](C)[C@@H](O[C@H]2C[C@@](C)(OC)[C@@H](O)[C@H](C)O2)[C@H](C)[C@@H](O[C@@H]2O[C@H](C)C[C@H](N(C)C)[C@H]2O)[C@](C)(O)C[C@@H](C)C(=O)[C@H](C)[C@@H](O)[C@]1(C)O` [ERYTHROMYCIN], in data set [3], the logD hydrocarbon water was -3.9. The apparent permeability coefficient (Papp) in data set [1] fell in the range of 1 to 3 ×10⁻⁶ cm/s.

As usually defined, the Papp is a coefficient for how fast a substance crosses the barrier.

These data come from ChEMBL document CHEMBL4325887, “Lipophilic Permeability Efficiency Reconciles the Opposing Roles of Lipophilicity in Membrane Permeability and Aqueous Solubility” (J Med Chem, 2018).
